Results on one compound are retold here after article PMC11726021 (Cancer Discovery, 2024).

One data set addresses HER2 (Homo sapiens, UniProt P04626). The data set is described as follows: SelectScreen kinase panel, single-point inhibition, HER2. Type of data set: biochemical. Conditions: read-out: inhibition of HER2. An outline of the steps: (§1)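 Each kinase was tested at a single point of 1 μmol/L in a broad profiling panel. Dose–response curves were run only for selected kinases.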
The test system of another data set is MDA-MB-175-VII. The experiment in a line: proliferation assay MDA-MB-175-VII. The format is cell-based. Conditions: Homo sapiens, read-out: IC50 proliferation MDA-MB-175-VII. An outline of the steps:
(§2)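 Cells were seeded and left overnight at 37°C, 5% CO₂ (MDA-MB-453 and SW-13 without CO₂). Serial compound dilutions or 0.1% DMSO control were added in triplicate. After 5 days, viability was read by CellTiter-Glo luminescence and IC₅₀ derived by curve fitting. MDA-MB-175-VII were grown in DMEM with 10% FBS, GlutaMAX and sodium pyruvate. All lines were Mycoplasma-tested and validated by NGS and STR.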

Data set [1] has as its system HER2 phosphorylation in NCI-N87 tumors. The data set is described as follows: in vivo biomarker analyses in NCI-N87 tumors. Also noted: species or system mouse. Conditions: dosed twice daily for 3 days. An outline of the steps:
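Female NMRI-Foxn1nu mice, 6–10 weeks old, were engrafted s.c. with 2.5 × 10⁶ NCI-N87 cells. Dosing was twice daily, 6 hours apart, for 3 days, with sampling times relative to the first dose on day 3. Tumour pHER2 and pAKT (S473) were read by ELISA. DUSP6 was measured by QuantSeq on RNA from homogenised tumour.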

For data set [2], the system named is MAPK pathway activation score (MPAS) in NCI-N87 cells. The experiment in a line: in vitro gene expression profiling, MPAS score, NCI-N87 cells. Type of data set: cell-based, human.
The next data set deals with HER4 (Homo sapiens, UniProt Q15303). The data set is described as follows: SelectScreen kinase panel, single-point inhibition, HER4. The format is biochemical. Conditions: read-out: inhibition of HER4. An outline of the steps:
as §1

The test system of data set [3] is phosphorylated EGFR in A431 (EGFR^WT-dependent). The data set is described as follows: Simple Western, EGFR phosphorylation in A431 cells. The format is cell-based, human. The gist of the method: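 Cells were plated at 1 × 10⁵ per well, treated the next day with test compound for 6 hours, lysed, and analysed by capillary immunoassay.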
The test system of a further data set is HCC1419. The data set is described as follows: proliferation assay HCC1419. Type of data set: cell-based. Conditions: Homo sapiens, HCC1419, read-out: IC50 proliferation HCC1419. An outline of the steps: as §2
Another data set deals with A431 EGFR^WT. The experiment in a line: proliferation assay A431 EGFR^WT. Type of data set: cell-based, human. An outline of the steps:
as §2

A short description of data set [4]: in vivo PK in rat, dog, and minipig models. An outline of the steps: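 PK was measured after both i.v. and oral administration. Clearance came from the i.v. data. Absorption rate constants per species were fitted with a one-compartment model: first-order oral absorption, no lag time, first-order elimination.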
The subject of data set [5] is parental and T-DXd–resistant NCI-N87 cells. The experiment in a line: dose-response of parental and T-DXd-resistant NCI-N87 cells in vitro. The format is cell-based, human.

Chain of HER2 (P04626 23-1255): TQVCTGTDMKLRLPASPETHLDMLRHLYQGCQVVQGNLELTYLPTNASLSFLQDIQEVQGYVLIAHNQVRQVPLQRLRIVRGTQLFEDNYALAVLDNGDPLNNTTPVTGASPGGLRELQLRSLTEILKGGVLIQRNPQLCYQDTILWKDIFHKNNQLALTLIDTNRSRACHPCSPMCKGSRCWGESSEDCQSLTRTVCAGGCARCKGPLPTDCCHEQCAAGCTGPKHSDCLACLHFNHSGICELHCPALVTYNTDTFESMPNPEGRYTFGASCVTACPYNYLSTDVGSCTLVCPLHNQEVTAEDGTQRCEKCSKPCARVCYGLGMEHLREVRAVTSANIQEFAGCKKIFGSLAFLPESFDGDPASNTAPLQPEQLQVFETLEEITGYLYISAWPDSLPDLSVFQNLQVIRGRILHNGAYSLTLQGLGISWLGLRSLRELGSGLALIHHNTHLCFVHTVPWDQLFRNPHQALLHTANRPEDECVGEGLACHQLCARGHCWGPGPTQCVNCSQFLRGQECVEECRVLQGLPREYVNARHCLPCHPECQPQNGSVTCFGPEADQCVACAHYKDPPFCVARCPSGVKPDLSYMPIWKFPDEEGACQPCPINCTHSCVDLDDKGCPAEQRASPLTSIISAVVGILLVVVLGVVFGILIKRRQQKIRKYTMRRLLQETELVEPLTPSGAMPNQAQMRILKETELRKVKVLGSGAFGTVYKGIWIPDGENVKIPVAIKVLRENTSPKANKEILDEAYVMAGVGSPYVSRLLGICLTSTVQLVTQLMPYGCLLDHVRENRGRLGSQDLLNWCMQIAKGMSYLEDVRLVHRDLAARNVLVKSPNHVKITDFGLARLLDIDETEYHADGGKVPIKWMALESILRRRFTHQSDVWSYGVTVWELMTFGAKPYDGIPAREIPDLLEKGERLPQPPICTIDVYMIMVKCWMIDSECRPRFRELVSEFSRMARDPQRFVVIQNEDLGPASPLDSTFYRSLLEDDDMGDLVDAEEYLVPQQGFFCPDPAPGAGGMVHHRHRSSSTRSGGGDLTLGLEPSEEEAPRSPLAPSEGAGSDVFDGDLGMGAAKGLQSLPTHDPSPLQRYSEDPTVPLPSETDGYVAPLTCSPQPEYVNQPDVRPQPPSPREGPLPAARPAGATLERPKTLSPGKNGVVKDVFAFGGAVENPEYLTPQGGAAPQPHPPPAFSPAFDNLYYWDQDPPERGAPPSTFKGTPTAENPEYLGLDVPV
Chain of HER4 (Q15303 26-1308): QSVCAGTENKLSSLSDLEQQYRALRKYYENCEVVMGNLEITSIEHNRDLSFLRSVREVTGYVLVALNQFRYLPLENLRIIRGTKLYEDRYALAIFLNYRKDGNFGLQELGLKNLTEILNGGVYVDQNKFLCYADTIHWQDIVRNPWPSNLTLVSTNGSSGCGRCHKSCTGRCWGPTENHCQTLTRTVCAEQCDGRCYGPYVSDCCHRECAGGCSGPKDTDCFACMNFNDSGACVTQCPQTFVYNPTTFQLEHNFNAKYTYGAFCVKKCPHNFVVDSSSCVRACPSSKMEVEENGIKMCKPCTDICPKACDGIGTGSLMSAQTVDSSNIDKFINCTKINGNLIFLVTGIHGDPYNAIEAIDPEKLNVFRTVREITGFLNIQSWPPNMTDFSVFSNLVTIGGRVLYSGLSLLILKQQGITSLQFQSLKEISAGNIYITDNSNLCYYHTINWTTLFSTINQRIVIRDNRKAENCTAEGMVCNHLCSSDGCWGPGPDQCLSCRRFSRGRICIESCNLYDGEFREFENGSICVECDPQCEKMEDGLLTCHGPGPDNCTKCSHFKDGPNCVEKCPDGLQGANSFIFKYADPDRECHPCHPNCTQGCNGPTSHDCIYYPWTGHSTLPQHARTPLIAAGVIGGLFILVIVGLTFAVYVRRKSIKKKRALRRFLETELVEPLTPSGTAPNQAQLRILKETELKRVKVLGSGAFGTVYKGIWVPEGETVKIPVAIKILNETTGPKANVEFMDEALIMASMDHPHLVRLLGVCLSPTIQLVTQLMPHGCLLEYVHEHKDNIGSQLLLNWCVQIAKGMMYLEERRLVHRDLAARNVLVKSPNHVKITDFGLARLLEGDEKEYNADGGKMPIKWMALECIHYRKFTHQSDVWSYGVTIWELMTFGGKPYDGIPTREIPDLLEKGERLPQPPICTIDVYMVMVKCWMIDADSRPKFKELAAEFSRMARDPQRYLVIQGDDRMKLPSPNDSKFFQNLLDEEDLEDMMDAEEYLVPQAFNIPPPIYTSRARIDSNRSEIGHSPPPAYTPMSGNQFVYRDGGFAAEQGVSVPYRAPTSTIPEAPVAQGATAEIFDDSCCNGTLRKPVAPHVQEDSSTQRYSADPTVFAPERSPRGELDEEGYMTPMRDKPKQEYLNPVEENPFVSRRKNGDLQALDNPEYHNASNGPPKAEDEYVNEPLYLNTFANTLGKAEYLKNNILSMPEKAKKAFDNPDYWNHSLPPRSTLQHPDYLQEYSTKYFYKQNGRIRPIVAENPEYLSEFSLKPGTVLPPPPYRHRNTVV

Broadly, the inhibition is the change of the read-out against control, counted positive when it falls. In the case of `C=CC(=O)NC1CCN(c2ncc3ncnc(Nc4ccc(Oc5ccc6c(c5)ncn6C)c(C)c4)c3n2)CC1` [zongertinib, N-(1-(8-((3-methyl-4-((1-methyl-1H-benzo[d]imidazol-5-yl)oxy)phenyl)amino)pyrimido[5,4-d]pyrimidin-2-yl)piperidin-4-yl)acrylamide], the inhibition at 1 µM on HER2 and at HER4 was > 80% throughout. The IC50 with MDA-MB-175-VII is < 100 nM; in the data set with HCC1419, < 100 nM; in the data set on A431 EGFR^WT (Homo sapiens, A-431, read-out: Antiproliferative effect IC50 A431 EGFR^WT), > 5000 nM. In addition, the “HER2 phosphorylation in tumors” value in [1] was “suppressed”. For the same compound, the MPAS score result in data set [2] was “time- and dose-dependent reduction”. The “dose reducing phosphorylated EGFR” value in [3] is recorded as > 100 nmol/L. In the data set with A431 EGFR^WT (HER2 is not an oncogenic driver, dependent on EGFR^WT), the “antiproliferative activity A431” value is “not active”. The “oral bioavailability across species” value in [4] is “moderate to good”. In addition, the “difference in IC50 values between parental and T-DXd–resistant NCI-N87 cells” value in [5] is < 10 fold.
